Experimental data as given in ChEMBL document CHEMBL1138429, “Novel carbazole derivatives as NPY Y1 antagonists” (Bioorg Med Chem Lett, 2007).
pIC50: −log10 of the molar value.

Experiments:
[1] = Ratio of drug level in […] plasma in Sprague-Dawley rat at 1 mg/kg, iv after 5 mins; type: ADME, organism-based; set-up: dose 1 mg/kg, route intravenous
Method in brief: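 Brain penetration was assessed in male Sprague–Dawley rats dosed iv at 1 mg/kg in DMSO/PEG400/H2O 5:50:45 solution. The partition ratio was measured 5 min after dosing.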

[2] = molecular target: T1, Neuropeptide Y receptor type 1 (Homo sapiens, UniProt P25929); test: Displacement of [125]peptide YY from human recombinant Y1 receptor expressed in CHO cells; type: cell-based
T1 sequence (P25929 whole entry): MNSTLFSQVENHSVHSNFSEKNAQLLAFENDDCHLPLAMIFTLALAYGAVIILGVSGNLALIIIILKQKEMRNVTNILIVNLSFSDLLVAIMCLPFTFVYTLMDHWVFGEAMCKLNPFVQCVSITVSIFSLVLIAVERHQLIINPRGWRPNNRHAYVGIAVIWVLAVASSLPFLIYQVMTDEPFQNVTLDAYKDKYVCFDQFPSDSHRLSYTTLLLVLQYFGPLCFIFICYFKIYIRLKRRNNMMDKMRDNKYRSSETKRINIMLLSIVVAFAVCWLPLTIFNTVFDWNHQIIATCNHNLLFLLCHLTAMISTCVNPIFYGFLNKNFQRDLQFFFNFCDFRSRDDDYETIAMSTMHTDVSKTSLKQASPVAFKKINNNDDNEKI

[3] = Oral bioavailability in Sprague-Dawley rat at 5 mg/kg, po; type: ADME, organism-based; details: in vivo
Method in brief: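 Male Sprague–Dawley rats received 5 mg/kg orally as a methocel suspension. F was calculated from the normalised AUC against the iv (1 mg/kg) dose.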

[4] = Ratio of drug level in […] plasma in Sprague-Dawley rat at 1 mg/kg, iv after 5 mins; details: in vivo
[5] = Half life in Sprague-Dawley rat at 1 mg/kg, iv; type: ADME, organism-based; set-up: dose 1 mg/kg, route intravenous; details: in vivo
Method in brief: (§1)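 Male Sprague–Dawley rats given 1 mg/kg iv as a solution in DMSO/PEG400/H2O 5:50:45. Clearance, half-life, volume of distribution and AUC were derived from the post-dose profile.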

[6] = Plasma clearance in Sprague-Dawley rat at 1 mg/kg, iv; type: ADME, organism-based; set-up: dose 1 mg/kg, route intravenous; method in brief: as §1

Row | Structure (SMILES) | pIC50 [2] | further results
1 | CN1CCN(C(=O)c2cc(Oc3ccc(Cl)cc3)c3c(c2)c2ccccc2n3C[C@@H]2CCN(C)C[C@H]2F)CC1 | 7.02 | blood plasma ratio at 5 min [1]: 8.2
2 | CN1CCN(C(=O)c2cc(Oc3ccc(Cl)cc3)c3c(c2)c2ccccc2n3C[C@@H]2CCN(C3CC3)C[C@@H]2F)CC1 | 6.73 | 
3 | CN(C)CCN(C)C(=O)c1cc(Oc2ccc(Cl)cc2)c2c(c1)c1ccccc1n2C[C@@H]1CCNC[C@H]1F | 6.72 | 
4 | CN1CCN(C(=O)c2cc(Oc3ccc(Cl)cc3)c3c(c2)c2ccccc2n3CC2CCNCC2)CC1 | 7.80 | bioavailability [3]: 0%; Ratio [4]: 0.12
5 | O=C(c1cc(Oc2ccc(Cl)cc2)c2c(c1)c1ccccc1n2C[C@@H]1CCNC[C@@H]1F)N1CCN(CC(F)(F)F)CC1 | 5.01 | 
6 | CN1CCCC1CCNC(=O)c1cc(Oc2ccc(Cl)cc2)c2c(c1)c1ccccc1n2C[C@@H]1CCNC[C@H]1F (stereo partly specified) | 5.73 | 
7 | CN(C)CCNC(=O)c1cc(Oc2ccc(Cl)cc2)c2c(c1)c1ccccc1n2C[C@@H]1CCNC[C@H]1F | 7.30 | 
8 | O=C(c1cc(Oc2ccc(Cl)cc2)c2c(c1)c1ccccc1n2C[C@@H]1CCNC[C@@H]1F)N1CCC(O)CC1 | 5.11 | 
9 | CN(C)C1CCN(C(=O)c2cc(Oc3ccc(Cl)cc3)c3c(c2)c2ccccc2n3C[C@@H]2CCNC[C@H]2F)C1 (stereo partly specified) | 6.33 | 
10 | CN1CCN(C(=O)c2cc(Oc3ccc(Cl)cc3)c3c(c2)c2ccccc2n3CCCN2CCCCC2)CC1 | 7.30 | 
11 | O=C(c1cc(Oc2ccc(Cl)cc2)c2c(c1)c1ccccc1n2C[C@@H]1CCNC[C@H]1F)N1CCN(C2CC2)CC1 | 6.06 | 
12 | O=C(c1cc(Oc2ccc(Cl)cc2)c2c(c1)c1ccccc1n2C[C@@H]1CCNC[C@@H]1F)N1CCN(CCO)CC1 | 6.08 | 
13 | O=C(c1cc(Oc2ccc(Cl)cc2)c2c(c1)c1ccccc1n2C[C@@H]1CCNC[C@@H]1F)N1CCn2ccnc2C1 | 5.72 | 
14 | CN1CCN(C(=O)c2cc(Oc3ccc(Cl)cc3)c3c(c2)c2ccccc2n3C[C@@H]2CCN(C)C[C@@H]2F)CC1 | 7.55 | half-life [5]: 11 h; bioavailability [3]: 19%; clearance [6]: 15 mL/min/kg; blood plasma ratio at 5 min [1]: 4.2
15 | CN1CCC(Cn2c3ccccc3c3cc(C(=O)N4CCN(C)CC4)cc(Oc4ccc(Cl)cc4)c32)CC1 | 7.96 | blood plasma ratio at 5 min [1]: 0.8
16 | CN1CCN(C(=O)c2cc(Oc3ccc(Cl)cc3)c3c(c2)c2ccccc2n3CC2CCCNC2)CC1 (stereo unspecified) | 6.97 | 
17 | CN1CCN(C(=O)c2cc(Oc3ccc(Cl)cc3)c3c(c2)c2ccccc2n3CC2=C(F)CNCC2)CC1 | 7.37 | 
18 | CN(C)C(=O)c1cc(Oc2ccc(Cl)cc2)c2c(c1)c1ccccc1n2C[C@@H]1CCNC[C@H]1F | 4.92 | 
19 | CN1CCN(C(=O)c2cc(Oc3ccc(Cl)cc3)c3c(c2)c2ccccc2n3C[C@@H]2CCNC[C@@H]2F)CC1 | 7.29 | 
20 | O=C(c1cc(Oc2ccc(Cl)cc2)c2c(c1)c1ccccc1n2C[C@@H]1CCNC[C@@H]1F)N1CCc2nc[nH]c2C1 | 5.54 | 
21 | CN1CCN(C(=O)c2cc(Oc3ccc(Cl)cc3)c3c(c2)c2ccccc2n3C[C@@H]2CCNC[C@H]2F)CC1 | 7.28 | 
22 | CCN1CCCC1CNC(=O)c1cc(Oc2ccc(Cl)cc2)c2c(c1)c1ccccc1n2C[C@@H]1CCNC[C@H]1F (stereo partly specified) | 6.58 | 
23 | CN1CCN(C(=O)c2cc(Oc3ccc(Cl)cc3)c3c(c2)c2ccccc2n3CC2CCN(CC(=O)N(C)C)CC2)CC1 | 7.85 | 
